{"source": "ChEMBL document CHEMBL4393705", "about": "“New chalcone-sulfonamide hybrids exhibiting anticancer and antituberculosis activity” (Eur J Med Chem, 2019)", "assay_type_in_all_cases": "functional", "key": {"[1]": {"tested_on": "SK-OV-3", "assay": "Anticancer activity against human SKOV3 cells assessed as cell growth inhibition measured after 48 hrs by SRB assay", "conditions": "SK-OV-3, 48 h", "method_in_brief": "(§1)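 NCI 60-cell screen, five-dose mode at 100, 10, 1.0, 0.1 and 0.01 µM. Cells grown in RPMI-1640 with 5% FBS and 2 mM L-glutamine, seeded and held 24 h at 37°C, 5% CO2, then exposed for 48 h. Fixed with cold TCA (10% final), stained with 0.4% SRB and read at 515 nm. Time-zero plates were used. GI50 is the concentration giving 50% lower net protein increase than control.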"}, "[2]": {"tested_on": "HL-60", "assay": "Anticancer activity against human HL60 cells assessed as cell growth inhibition measured after 48 hrs by SRB assay", "conditions": "HL-60, 48 h", "method_in_brief": "(§2)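 NCI-60 five-dose screen at 100, 10, 1.0, 0.1 and 0.01 µM final. Cells in RPMI-1640 with 5% FBS and 2 mM glutamine were seeded 24 h ahead at 37°C, 5% CO2. Compound exposure was 48 h, followed by TCA fixation and SRB staining, read at 515 nm. GI50 is the concentration giving 50% lower net protein increase than control, using time-zero plates.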"}, "[3]": {"tested_on": "SR", "assay": "Anticancer activity against human SR cells assessed as cell growth inhibition measured after 48 hrs by SRB assay", "method_in_brief": "as §1"}, "[4]": {"tested_on": "EKVX", "assay": "Anticancer activity against human EKVX cells assessed as cell growth inhibition measured after 48 hrs by SRB assay", "method_in_brief": "as §2"}, "[5]": {"tested_on": "NCI-H226", "assay": "Anticancer activity against human NCI-H226 cells assessed as cell growth inhibition measured after 48 hrs by SRB assay", "conditions": "NCI-H226, 48 h", "method_in_brief": "as §2"}, "[6]": {"tested_on": "NCI-H23", "assay": "Anticancer activity against human NCI-H23 cells assessed as cell growth inhibition measured after 48 hrs by SRB assay", "conditions": "NCI-H23, 48 h", "method_in_brief": "as §2"}, "[7]": {"tested_on": "NCI-H522", "assay": "Anticancer activity against human NCI-H522 cells assessed as cell growth inhibition measured after 48 hrs by SRB assay", "conditions": "NCI-H522, 48 h", "method_in_brief": "as §2"}, "[8]": {"tested_on": "COLO 205", "assay": "Anticancer activity against human COLO205 cells assessed as cell growth inhibition measured after 48 hrs by SRB assay", "conditions": "COLO 205, 48 h", "method_in_brief": "as §2"}, "[9]": {"tested_on": "KM12", "assay": "Anticancer activity against human KM12 cells assessed as cell growth inhibition measured after 48 hrs by SRB assay", "conditions": "KM12, 48 h", "method_in_brief": "as §2"}, "[10]": {"tested_on": "SF-295", "assay": "Anticancer activity against human SF295 cells assessed as cell growth inhibition measured after 48 hrs by SRB assay", "conditions": "SF-295, 48 h", "method_in_brief": "as §2"}, "[11]": {"tested_on": "SF-539", "assay": "Anticancer activity against human SF539 cells assessed as cell growth inhibition measured after 48 hrs by SRB assay", "conditions": "SF-539, 48 h", "method_in_brief": "as §1"}, "[12]": {"tested_on": "U-251", "assay": "Anticancer activity against human U251 cells assessed as cell growth inhibition measured after 48 hrs by SRB assay", "conditions": "U-251, 48 h", "method_in_brief": "as §1"}, "[13]": {"tested_on": "Malme-3M", "assay": "Anticancer activity against human MALME-3M cells assessed as cell growth inhibition measured after 48 hrs by SRB assay", "method_in_brief": "as §2"}, "[14]": {"tested_on": "SK-MEL-28", "assay": "Anticancer activity against human SK-MEL-28 cells assessed as cell growth inhibition measured after 48 hrs by SRB assay", "conditions": "SK-MEL-28, 48 h", "method_in_brief": "as §1"}, "[15]": {"tested_on": "UACC-257", "assay": "Anticancer activity against human UACC257 cells assessed as cell growth inhibition measured after 48 hrs by SRB assay", "conditions": "UACC-257, 48 h", "method_in_brief": "as §1"}, "[16]": {"tested_on": "UACC-62", "assay": "Anticancer activity against human UACC62 cells assessed as cell growth inhibition measured after 48 hrs by SRB assay", "conditions": "UACC-62, 48 h", "method_in_brief": "as §1"}, "[17]": {"tested_on": "OVCAR-4", "assay": "Anticancer activity against human OVCAR4 cells assessed as cell growth inhibition measured after 48 hrs by SRB assay", "conditions": "OVCAR-4, 48 h", "method_in_brief": "as §2"}, "[18]": {"tested_on": "OVCAR-5", "assay": "Anticancer activity against human OVCAR5 cells assessed as cell growth inhibition measured after 48 hrs by SRB assay", "conditions": "OVCAR-5, 48 h", "method_in_brief": "as §2"}, "[19]": {"tested_on": "NCI/ADR-RES", "assay": "Anticancer activity against human NCI/ADR-RES cells assessed as cell growth inhibition measured after 48 hrs by SRB assay", "method_in_brief": "as §2"}, "[20]": {"tested_on": "A498", "assay": "Anticancer activity against human A498 cells assessed as cell growth inhibition measured after 48 hrs by SRB assay", "conditions": "A498, 48 h", "method_in_brief": "as §2"}, "[21]": {"tested_on": "ACHN", "assay": "Anticancer activity against human ACHN cells assessed as cell growth inhibition measured after 48 hrs by SRB assay", "method_in_brief": "as §2"}, "[22]": {"tested_on": "SN12C", "assay": "Anticancer activity against human SN12C cells assessed as cell growth inhibition measured after 48 hrs by SRB assay", "method_in_brief": "as §1"}, "[23]": {"tested_on": "TK-10", "assay": "Anticancer activity against human TK10 cells assessed as cell growth inhibition measured after 48 hrs by SRB assay", "conditions": "TK-10, 48 h", "method_in_brief": "as §1"}, "[24]": {"tested_on": "UO-31", "assay": "Anticancer activity against human UO31 cells assessed as cell growth inhibition measured after 48 hrs by SRB assay", "conditions": "UO-31, 48 h", "method_in_brief": "as §1"}, "[25]": {"tested_on": "DU-145", "assay": "Anticancer activity against human DU145 cells assessed as cell growth inhibition measured after 48 hrs by SRB assay", "conditions": "DU-145, 48 h", "method_in_brief": "as §2"}, "[26]": {"tested_on": "MCF7", "assay": "Anticancer activity against human MCF7 cells assessed as cell growth inhibition measured after 48 hrs by SRB assay", "conditions": "MCF7, 48 h", "method_in_brief": "as §2"}, "[27]": {"tested_on": "Mycobacterium tuberculosis", "assay": "Antitubercular activity against Mycobacterium tuberculosis H37Rv ATCC27294 measured after 2-3 weeks by agar dilution SPOTi assay", "conditions": "H37Rv ATCC 27294", "method_in_brief": "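Agar dilution SPOTi on Middlebrook 7H10 with 0.5% glycerol and 10% OADC. Final compound levels 50, 20, 10, 5, 2 mg/L, added from DMSO dilutions. 2 µL of a 10^6 CFU/mL inoculum from a 4-week Löwenstein-Jensen culture spotted per well, incubated 2-3 weeks at 37°C. MIC is the lowest concentration with no visible growth. Repeated on a separate day; isoniazid was the reference.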"}, "[28]": {"tested_on": "Mycolicibacterium smegmatis", "assay": "Antibacterial activity against Mycobacterium smegmatis MC2 155 measured after 48 hrs by agar dilution SPOTi assay", "conditions": "MC2 155, 48 h", "method_in_brief": "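SPOTi agar dilution on Middlebrook 7H10 without OADC. Cells were passaged in Middlebrook 7H9 and then spotted. Compounds were tested at 100, 50, 20, 10 and 5 mg/L, with kanamycin as positive control. Plates were incubated 48 h at 37°C. MIC was taken as the lowest concentration with no visible growth.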"}, "[29]": {"conditions": "read-out: LC50 (the source's name)"}}, "data": [{"smiles": "COc1ccc(C(=O)/C=C/c2ccc(Cl)cc2)cc1S(N)(=O)=O", "values": [{"measurement": "GI50", "setting": "[1]", "result": 5.96, "unit": "µM"}, {"measurement": "LC50 (concentration killing 50% of cells relative to time zero)", "setting": "[1]", "result": 43.1, "unit": "µM"}, {"measurement": "GI50", "setting": "[2]", "result": 3.08, "unit": "µM"}, {"measurement": "CC50", "setting": "[2]; [29]", "result": "> 100", "unit": "µM"}, {"measurement": "GI50", "setting": "[3]", "result": 0.86, "unit": "µM"}, {"measurement": "LC50 (concentration giving 50% net cell kill)", "setting": "[3]", "result": "> 100", "unit": "µM"}, {"measurement": "GI50", "setting": "[4]", "result": 4.56, "unit": "µM"}, {"measurement": "LC50 (concentration killing 50% of cells)", "setting": "[4]", "result": 50.5, "unit": "µM"}, {"measurement": "GI50", "setting": "[5]", "result": 3.66, "unit": "µM"}, {"measurement": "CC50", "setting": "[5]; [29]", "result": 95.7, "unit": "µM"}, {"measurement": "GI50", "setting": "[6]", "result": 2.54, "unit": "µM"}, {"measurement": "LC50", "setting": "[6]", "result": 40.9, "unit": "µM"}, {"measurement": "GI50", "setting": "[7]", "result": 1.93, "unit": "µM"}, {"measurement": "CC50", "setting": "[7]; [29]", "result": 12.1, "unit": "µM"}, {"measurement": "GI50", "setting": "[8]", "result": 2.03, "unit": "µM"}, {"measurement": "LC50 (concentration giving 50% net cell kill)", "setting": "[8]", "result": 17.4, "unit": "µM"}, {"measurement": "GI50", "setting": "[9]", "result": 1.73, "unit": "µM"}, {"measurement": "LC50 (lethal concentration, 50% net cell kill)", "setting": "[9]", "result": 8.26, "unit": "µM"}, {"measurement": "GI50", "setting": "[10]", "result": 3.04, "unit": "µM"}, {"measurement": "LC50", "setting": "[10]", "result": 31.9, "unit": "µM"}, {"measurement": "GI50", "setting": "[11]", "result": 1.6, "unit": "µM"}, {"measurement": "CC50", "setting": "[11]; [29]", "result": 6.82, "unit": "µM"}, {"measurement": "GI50", "setting": "[12]", "result": 1.96, "unit": "µM"}, {"measurement": "LC50", "setting": "[12]", "result": 9.33, "unit": "µM"}, {"measurement": "GI50", "setting": "[13]", "result": 5.89, "unit": "µM"}, {"measurement": "LC50", "setting": "[13]", "result": 54.8, "unit": "µM"}, {"measurement": "GI50", "setting": "[14]", "result": 3.24, "unit": "µM"}, {"measurement": "CC50", "setting": "[14]; [29]", "result": 37.2, "unit": "µM"}, {"measurement": "GI50", "setting": "[15]", "result": 12.2, "unit": "µM"}, {"measurement": "CC50", "setting": "[15]; [29]", "result": 50.8, "unit": "µM"}, {"measurement": "GI50", "setting": "[16]", "result": 4.88, "unit": "µM"}, {"measurement": "CC50", "setting": "[16]; [29]", "result": 44.8, "unit": "µM"}, {"measurement": "GI50", "setting": "[17]", "result": 3.47, "unit": "µM"}, {"measurement": "LC50", "setting": "[17]", "result": 40.4, "unit": "µM"}, {"measurement": "GI50", "setting": "[18]", "result": 3.08, "unit": "µM"}, {"measurement": "CC50", "setting": "[18]; [29]", "result": 44.9, "unit": "µM"}, {"measurement": "GI50", "setting": "[19]", "result": 3.64, "unit": "µM"}, {"measurement": "LC50", "setting": "[19]", "result": "> 100", "unit": "µM"}, {"measurement": "GI50", "setting": "[20]", "result": 10.4, "unit": "µM"}, {"measurement": "CC50", "setting": "[20]; [29]", "result": 47.1, "unit": "µM"}, {"measurement": "GI50", "setting": "[21]", "result": 1.94, "unit": "µM"}, {"measurement": "CC50", "setting": "[21]; [29]", "result": 8.75, "unit": "µM"}, {"measurement": "GI50", "setting": "[22]", "result": 2.72, "unit": "µM"}, {"measurement": "LC50 (concentration giving 50% net cell kill)", "setting": "[22]", "result": 31.5, "unit": "µM"}, {"measurement": "GI50", "setting": "[23]", "result": 2.47, "unit": "µM"}, {"measurement": "CC50", "setting": "[23]; [29]", "result": 27.5, "unit": "µM"}, {"measurement": "GI50", "setting": "[24]", "result": 1.89, "unit": "µM"}, {"measurement": "CC50", "setting": "[24]; [29]", "result": 22, "unit": "µM"}, {"measurement": "GI50", "setting": "[25]", "result": 3.42, "unit": "µM"}, {"measurement": "LC50", "setting": "[25]", "result": 36.3, "unit": "µM"}, {"measurement": "GI50", "setting": "[26]", "result": 1.3, "unit": "µM"}, {"measurement": "LC50", "setting": "[26]", "result": "> 100", "unit": "µM"}, {"measurement": "MIC", "setting": "[27]", "result": 14, "unit": "µM"}, {"measurement": "MIC", "setting": "[28]", "result": "> 175", "unit": "µM"}]}]}
